What all share (assay type): in vivo
Experiment [1] concerns mice. Briefly: Carrageenan-induced paw edema model. Conditions: dose 10 mg/kg. Summed up:
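Thirty BALB-c mice randomised into five groups of six. Paw volume by digital plethysmometer at 0, 1, 2, 3, 4 and 5 h; percent inhibition from paw-volume increase, control versus treated. ANOVA/Dunnett's.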
(In general: The carrageenan paw model is a standard test of acute inflammation.)

Experiment [2] deals with mice (BALB-c). Description: Acetic acid-induced writhing assay. Conditions: 10 mg/kg i.p. Summed up:
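BALB-c mice of either sex (18–22 g), fasted 2 h, six per group. Writhes counted starting 5 min after acid; percent analgesic effect derived. Mean ± S.E.M., ANOVA with Dunnett's test versus negative control.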
Background: An intraperitoneal irritant provokes the stretching counted in writhing tests.

Experiment [3] deals with mice (BALB-c). Briefly: Hot plate assay. The following applies: dose 10 mg/kg. In general terms: Thermal pain tests record how soon the animal reacts.

Consider 3 compounds from paper PMC10448495 (ACS Omega, 2023).

With `O=C(O)Cc1ccccc1Nc1c(Cl)cccc1Cl` [diclofenac–Na, diclofenac sodium], the paw volume in experiment [1] (1 h) came out at 2.283 ± 0.201; in experiment [1] (2 h), 2.142 ± 0.105; in experiment [1] (3 h) it was 2.004 ± 0.224; in experiment [1] (4 h), 2.010 ± 0.185; in experiment [1] (5 h), 2.019 ± 0.022.

As to `COc1ccc2c(c1)c(CC(=O)O)c(C)n2C(=O)c1ccc(Cl)cc1` [indomethacin], the paw volume in experiment [1] (1 h) was 2.462 ± 0.032; in experiment [1] (2 h) it was 2.207 ± 0.218; in experiment [1] (3 h), 2.100 ± 0.122; in experiment [1] (4 h) it was 2.128 ± 0.370; in experiment [1] (5 h), 2.184 ± 0.632. The “no. of writhing (20 min)” value in experiment [2] is listed as 17.04 ± 1.22.

On to `COc1cccc(C2(O)CCCCC2CN(C)C)c1` (stereo not shown) [tramal, tramadol], for which the “latency of nociceptive response” value in experiment [3] (0 min) amounted to 10.32 ± 0.57 s; in experiment [3] (30 min), 26.22 ± 1.07 s; in experiment [3] (60 min) it was 25.45 ± 2.52 s; in experiment [3] (90 min) it was 20.37 ± 0.88 s; in experiment [3] (120 min), 20.07 ± 1.66 s.
